According to ChEMBL document CHEMBL1139704, “Discovery of potent inhibitors of pseudomonal quorum sensing via pharmacophore modeling and in silico screening” (Bioorg Med Chem Lett, 2006):
Activity calls are given as the source filed them. The calls are words filed in the database; no cut-off is given here.

Key:
Type in all cases: functional, organism-based
Pseudomonas aeruginosa [1] = assay: Inhibition of pyocyanin production in Pseudomonas aeruginosa
Summary of the method: (§1)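 Overnight nutrient broth cultures were pelleted, resuspended, grown to mid-log phase (OD600 0.3–0.5), and diluted to OD600 0.05. Cultures were exposed to compound in water at 50.00, 25.00, 10.00, 5.00, 2.50, 1.00, 0.10, 0.001 or zero final concentration, shaken 18 h at 37 C. Viable cells were counted, and the pellet OD600 was used to normalise pigment per bacterial OD unit.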

Pseudomonas aeruginosa [2] = assay: Inhibition of pyoverdin production in Pseudomonas aeruginosa; summary of the method: as §1
Pseudomonas aeruginosa [3] = assay: Inhibition of pyocyanin production in Pseudomonas aeruginosa ATCC 9027; summary of the method: as §1
Pseudomonas aeruginosa [4] = assay: Inhibition of pyoverdin production in Pseudomonas aeruginosa ATCC 9027; summary of the method: as §1

| Compound | IC50 (Pseudomonas aeruginosa [1]) [nM] | IC50 (Pseudomonas aeruginosa [2]) [nM] | IC50 (Pseudomonas aeruginosa [3]) [nM] | IC50 (Pseudomonas aeruginosa [4]) [nM] | Activity (Pseudomonas aeruginosa [1]) | Activity (Pseudomonas aeruginosa [2]) |
| --- | --- | --- | --- | --- | --- | --- |
| PHENYL MERCURIC NITRATE | 3020 | 3160 | 3240 | 3980 |  |  |
| triethylplumbyl 4-methylbenzenesulfonate | 282 | 355 | 158 | 794 |  |  |
| CCOP(=O)(OCC)O/N=C(/C)c1cccc(C)c1 |  |  |  |  | inactive | inactive |
| THIMEROSAL | 708 | 603 | 3160 | 3170 |  |  |
